Reference: PMC3911823 (The FEBS journal, 2011)
Where a chain is given by its changes, count along the chain named. Entries after “also recorded” stand apart in the source; their conditions may differ.

Assays:
[1] = molecular target: T1, P450 2B4 wild type (Oryctolagus cuniculus, UniProt P00178); experiment: Inhibition of 7-EFC O-deethylation by imidazole inhibitors; type: biochemical, rabbit (Oryctolagus cuniculus)
T1 sequence (P00178 with tags, fused parts or gaps limits assumed): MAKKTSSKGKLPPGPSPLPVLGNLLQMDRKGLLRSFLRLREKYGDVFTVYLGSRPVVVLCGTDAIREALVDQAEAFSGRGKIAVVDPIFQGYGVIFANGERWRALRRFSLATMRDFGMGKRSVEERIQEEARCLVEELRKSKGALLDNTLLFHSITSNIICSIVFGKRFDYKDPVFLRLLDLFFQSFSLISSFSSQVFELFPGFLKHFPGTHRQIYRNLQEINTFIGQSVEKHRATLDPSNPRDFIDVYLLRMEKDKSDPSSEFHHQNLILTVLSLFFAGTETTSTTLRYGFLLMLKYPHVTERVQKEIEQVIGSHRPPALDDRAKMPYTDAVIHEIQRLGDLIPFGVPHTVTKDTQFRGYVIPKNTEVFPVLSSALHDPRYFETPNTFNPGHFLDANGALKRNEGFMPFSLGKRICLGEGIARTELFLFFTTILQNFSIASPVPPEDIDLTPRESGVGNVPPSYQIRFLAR

[2] = molecular target: T2, P450 2B4 L437A (Oryctolagus cuniculus, UniProt P00178, L437A); experiment: as above; type: biochemical, rabbit (Oryctolagus cuniculus)
T2 sequence (P00178 with tags, fused parts or gaps L437A limits assumed): T1 sequence (P00178 with tags, fused parts or gaps limits assumed) with L418A

[3] = molecular target: T3, P450 2B4 H172F (Oryctolagus cuniculus, UniProt P00178, H172F); experiment: Spectral binding titration of imidazole ligands; parameters: species or system rabbit (Oryctolagus cuniculus); details: 2B4 H172F versus wild type
T3 sequence (P00178 with tags, fused parts or gaps H172F limits assumed): T1 sequence (P00178 with tags, fused parts or gaps limits assumed) with H153F
How it was run: (§1)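 Protein was the His-tagged 2B4dH construct (single mutants or wild type), expressed in TOPP3 cells and Ni-NTA purified. Spectra 350–700 nm recorded after serial 5 μl additions of 100 μM 4-CPI or bifonazole. Ks came from a tight-binding equation fit, and the 4-CPI/bifonazole Ks ratio was calculated.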

[4] = molecular target: T2, P450 2B4 L437A; experiment: Spectral binding titration of imidazole ligands; parameters: species or system rabbit (Oryctolagus cuniculus); details: 2B4 L437A versus wild type
How it was run: as §1

[5] = molecular target: T1, P450 2B4 wild type; type: biochemical, rabbit (Oryctolagus cuniculus); details: 2B4 WT
[6] = molecular target: T4, P450 2B4 H172Q (Oryctolagus cuniculus, UniProt P00178, H172Q); type: biochemical, rabbit (Oryctolagus cuniculus)
T4 sequence (P00178 with tags, fused parts or gaps H172Q limits assumed): T1 sequence (P00178 with tags, fused parts or gaps limits assumed) with H153Q

[7] = molecular target: T2, P450 2B4 L437A; type: biochemical, rabbit (Oryctolagus cuniculus)

| Structure (SMILES) | IC50 [1] [nM] | Ratio 4-CPI IC50/Bifonazole IC50 ([1]; 2B4 WT, 50 μM 7-EFC as substrate) | IC50 [2] [nM] | Ratio 4-CPI IC50/Bifonazole IC50 ([2]; 2B4 L437A, 50 μM 7-EFC as substrate) | change in the ratio of 4-CPI Ks to bifonazole Ks [3] | Ks (spectral dissociation constant) higher than wild type [4] | change in the ratio of 4-CPI Ks to bifonazole Ks [4] | kcat/S50 [5] | S50 ([5]; Hill equation) [µM] | kcat ([5]; substrate O-dealkylation) [min⁻¹] | decrease (change) in kcat versus wild type [6] | kcat [6] [min⁻¹] | kcat/S50 [6] | S50 ([6]; Hill equation) [µM] | kcat [7] [min⁻¹] | kcat/S50 [7] | substrate turnover (activity) [7] |
| --- | --- | --- | --- | --- | --- | --- | --- | --- | --- | --- | --- | --- | --- | --- | --- | --- | --- |
| Clc1ccc(-c2c[nH]cn2)cc1 [4-CPI, 4-(4-chlorophenyl)imidazole] | 40 | 0.04 | 970 | 3.88 | greater than 9 fold | ~ 50 times | greater than 9 fold |  |  |  |  |  |  |  |  |  |  |
| O=c1ccc2nc3ccc(OCc4ccccc4)cc3oc-2c1 [7-BR, 7-benzyloxyresorufin] |  |  |  |  |  |  |  | 3.3 | 2.3 ± 0.5 | 7.6 ± 0.3 | ~ 15 fold | 0.5 ± 0.1 | 0.06 | 8.2 ± 1.0 | 0 | 0 | did not turn over; also recorded: no activity |
